Test results as given in ChEMBL document CHEMBL1125138, “1,3-Dialkyl-3-acyltriazenes, a novel class of antineoplastic alkylating agents” (J Med Chem, 1990).

Tests used:
[1] = tested on: A498; experiment: Evaluated for the inhibitory concentration required to cause growth inhibition of A498Rem- renal cell line using the MTT Cytotoxicity Assay; format: functional, cell-based; conditions: Homo sapiens
Summary of the method: (§1)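 MTT microculture tetrazolium growth assay on human cell lines and normal fibroblasts. Cells seeded at 1000 cells/well, with compound added 24 h after plating. Cultures then incubated a further 6 days at 37 °C before MTT read-out of growth versus untreated cells.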

[2] = tested on: A-427; experiment: Evaluated for the inhibitory concentration required to cause growth inhibition of A427Mer- cell line of lung using the MTT Cytotoxicity Assay; format: functional, cell-based; conditions: Homo sapiens; summary of the method: as §1
[3] = tested on: A704; experiment: Evaluated for the inhibitory concentration required to cause growth inhibition of A704Rem- renal cell line using the MTT Cytotoxicity Assay; format: functional, cell-based; conditions: Homo sapiens; summary of the method: as §1
[4] = tested on: A673; experiment: Evaluated for the inhibitory concentration required to cause growth inhibition of A673Mer+ sarcoma cell line using the MTT Cytotoxicity Assay; format: functional, cell-based; conditions: Homo sapiens; summary of the method: as §1
[5] = tested on: A 172; experiment: Evaluated for the inhibitory concentration required to cause growth inhibition of A172Mer- cell line of central nervous system (CNS) using the MTT Cytotoxicity Assay; format: functional, cell-based; conditions: Homo sapiens; summary of the method: as §1
[6] = tested on: CCD 19Lu; experiment: Evaluated for the inhibitory concentration required to cause growth inhibition of CCD-19Lu fibroblasts cell line using the MTT Cytotoxicity Assay; format: functional, cell-based; conditions: Homo sapiens; summary of the method: as §1
[7] = tested on: DOD-1; experiment: Evaluated for the inhibitory concentration required to cause growth inhibition of DOD-1 breast cell line using the MTT Cytotoxicity Assay; format: functional, cell-based; conditions: Homo sapiens; summary of the method: as §1
[8] = tested on: NCI-H460; experiment: Evaluated for the inhibitory concentration required to cause growth inhibition of H460 cell line of lung using the Microculture Tetrazolium (MTT) Cytotoxicity Assay; format: functional, cell-based; conditions: Homo sapiens; summary of the method: as §1
[9] = tested on: NCI-H358; experiment: Evaluated for the inhibitory concentration required to cause growth inhibition of H358M cell line of lung using the Microculture Tetrazolium (MTT) Cytotoxicity Assay; format: functional, cell-based; conditions: Homo sapiens; summary of the method: as §1
[10] = tested on: NCI-H125; experiment: Evaluated for the inhibitory concentration required to cause growth inhibition of H125 cell line of lung using the Microculture Tetrazolium (MTT) Cytotoxicity Assay; format: functional, cell-based; conditions: Homo sapiens; summary of the method: as §1
[11] = tested on: NCI-H322M; experiment: Evaluated for the inhibitory concentration required to cause growth inhibition of H322M cell line of lung using the Microculture Tetrazolium (MTT) Cytotoxicity Assay; format: functional, cell-based; conditions: Homo sapiens; summary of the method: as §1
[12] = tested on: NCI-H23; experiment: Evaluated for the inhibitory concentration required to cause growth inhibition of H23 cell line of lung using the Microculture Tetrazolium (MTT) Cytotoxicity Assay; format: functional, cell-based; conditions: Homo sapiens; summary of the method: as §1
[13] = Evaluated in vivo for antineoplastic activity against LOX melanoma amelanotic tumor xenograft in nude mice after administering intra peritoneally 3 injections at a dose of 100 mg/kg; format: functional, Homo sapiens
Summary of the method: (§2)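 Nude mice bearing tumor xenografts, run through the NCI Developmental Therapeutics Program. Compound given ip as three injections at 4-day intervals for MX-1 mammary, LX-1 lung and LOX melanoma. Activity read out as % T/C.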

[14] = Evaluated in vivo for antineoplastic activity against LOX melanoma amelanotic tumor xenograft in nude mice after administering intra peritoneally 3 injections at a dose of 400 mg/kg; format: functional, Homo sapiens; summary of the method: as §2
[15] = Evaluated in vivo for antineoplastic activity against LOX melanoma amelanotic tumor xenograft in nude mice after administering intra peritoneally 3 injections at a dose of 800 mg/kg; format: functional, Homo sapiens; summary of the method: as §2
[16] = tested on: LOX IMVI; experiment: Evaluated for the inhibitory concentration required to cause growth inhibition of LOX melanoma cell line using the MTT Cytotoxicity Assay; format: functional, cell-based; conditions: Homo sapiens; summary of the method: as §1
[17] = Evaluated in vivo for antineoplastic activity against LX-1 Lung small cell carcinoma tumor xenograft in nude mice after administering intra peritoneally 3 injections at a dose of 200 mg/kg; format: functional, Homo sapiens; summary of the method: as §2
[18] = tested on: MCF7; experiment: Evaluated for the inhibitory concentration required to cause growth inhibition of MCF-7 breast cell line using the MTT Cytotoxicity Assay; format: functional, cell-based; conditions: Homo sapiens; summary of the method: as §1
[19] = tested on: MAR BEL fibroblasts cell line; experiment: Evaluated for the inhibitory concentration required to cause growth inhibition of MAR BEL fibroblasts cell line using the MTT Cytotoxicity Assay; format: functional, cell-based; conditions: Homo sapiens; summary of the method: as §1
[20] = Evaluated in vivo for antineoplastic activity against LX-1 Lung small cell carcinoma tumor xenograft in nude mice after administering intra peritoneally 3 injections at a dose of 100 mg/kg; format: functional, Homo sapiens; summary of the method: as §2
[21] = tested on: NCI/ADR-RES; experiment: Evaluated for the inhibitory concentration required to cause growth inhibition of MCF-7ADR breast cell line using the MTT Cytotoxicity Assay; format: functional, cell-based; conditions: Homo sapiens; summary of the method: as §1
[22] = tested on: MX1; experiment: Evaluated in vivo for antineoplastic activity against MX-1 mammary carcinoma tumor xenograft in nude mice after administering intra peritoneally 3 injections at a dose of 200 mg/kg; format: functional, Homo sapiens; summary of the method: as §2
[23] = tested on: MX1; experiment: Evaluated in vivo for antineoplastic activity against MX-1 mammary carcinoma tumor xenograft in nude mice after administering intra peritoneally 3 injections at a dose of 400 mg/kg; format: functional, Homo sapiens; summary of the method: as §2
[24] = tested on: MX1; experiment: Evaluated in vivo for antineoplastic activity against MX-1 mammary carcinoma tumor xenograft in nude mice after administering intra peritoneally 3 injections at a dose of 100 mg/kg; format: functional, Homo sapiens; summary of the method: as §2
[25] = tested on: Malme-3M; experiment: Evaluated for the inhibitory concentration required to cause growth inhibition of MALME-3M melanoma cell line using the MTT Cytotoxicity Assay; format: functional, cell-based; conditions: Homo sapiens; summary of the method: as §1
[26] = tested on: OVCAR-4; experiment: Evaluated for the inhibitory concentration required to cause growth inhibition of OVCAR-4 ovarian cell line using the MTT Cytotoxicity Assay; format: functional, cell-based; conditions: Homo sapiens; summary of the method: as §1
[27] = tested on: OVCAR-3; experiment: Evaluated for the inhibitory concentration required to cause growth inhibition of OVCAR-3 ovarian cell line using the MTT Cytotoxicity Assay; format: functional, cell-based; conditions: Homo sapiens; summary of the method: as §1
[28] = tested on: P388; experiment: Evaluated in vivo for antineoplastic activity against P388 murine leukemia tumor […] after administering intra peritoneal injection at a dose of 100 mg/kg.; format: functional, Mus musculus
Summary of the method: (§3)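 P388 leukemia-bearing mice, run through the NCI Developmental Therapeutics Program. Compound given ip once daily on 5 consecutive days. Activity read out as % T/C.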

[29] = tested on: P388; experiment: Evaluated in vivo for antineoplastic activity against P388 murine leukemia tumor […] after administering intra peritoneal injection at a dose of 200 mg/kg.; format: functional, Mus musculus; summary of the method: as §3
[30] = tested on: P388; experiment: Evaluated in vivo for antineoplastic activity against P388 murine leukemia tumor […] after administering intra peritoneal injection at a dose of 50 mg/kg.; format: functional, Mus musculus; summary of the method: as §3
[31] = tested on: HOS-TE85; experiment: Evaluated for the inhibitory concentration required to cause growth inhibition of TE85Mer+ sarcoma cell line using the MTT Cytotoxicity Assay; format: functional, cell-based; conditions: Homo sapiens; summary of the method: as §1
[32] = tested on: TE-671; experiment: Evaluated for the inhibitory concentration required to cause growth inhibition of TE-671 cell line of central nervous system (CNS)using the MTT Cytotoxicity Assay; format: functional, cell-based; conditions: Homo sapiens; summary of the method: as §1
[33] = tested on: WiDr; experiment: Evaluated for the inhibitory concentration required to cause growth inhibition of WiDR colon cell line using the MTT Cytotoxicity Assay; format: functional, cell-based; conditions: Homo sapiens
Summary of the method: (§4)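 MTT cell-growth assay in human cell lines: cells harvested and seeded at 1000 cells/well in 96-well plates. Compound added after 24 h, then cultures incubated a further 6 days at 37 °C. Growth measured with and without agent.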

[34] = tested on: U-251; experiment: Evaluated for the inhibitory concentration required to cause growth inhibition of U251 cell line of central nervous system (CNS) using the MTT Cytotoxicity Assay; format: functional, cell-based; conditions: Homo sapiens; summary of the method: as §4
[35] = tested on: RPMI-7951; experiment: Evaluated for the inhibitory concentration required to cause growth inhibition of RPMI7951 melanoma cell line using the MTT Cytotoxicity Assay; format: functional, cell-based; conditions: Homo sapiens; summary of the method: as §1
[36] = tested on: SK-MEL-5; experiment: Evaluated for the inhibitory concentration required to cause growth inhibition of SK-MEL-5 melanoma cell line using the MTT Cytotoxicity Assay; format: functional, cell-based; conditions: Homo sapiens; summary of the method: as §1
[37] = Evaluated in vivo for antineoplastic activity against LOX melanoma amelanotic tumor xenograft in nude mice after administering intra peritoneally 3 injections at a dose of 200 mg/kg; format: functional, Homo sapiens; summary of the method: as §2
[38] = tested on: A549; experiment: Evaluated for the inhibitory concentration required to cause growth inhibition of A549Rem- cell line of lung using the MTT Cytotoxicity Assay; format: functional, cell-based; conditions: Homo sapiens; summary of the method: as §1
[39] = tested on: NCI-H522 (Homo sapiens); experiment: Evaluated for the inhibitory concentration required to cause growth inhibition of H522 cell line of lung using the Microculture Tetrazolium (MTT) Cytotoxicity Assay

## CNC(=O)N(C)/N=N\CCCl
[1]
  IC50: 20 µM
[2]
  IC50: 18 µM
[3]
  IC50: 35 µM
[4]
  IC50: 35 µM
[5]
  IC50: 27 µM
[6]
  IC50: 60 µM
[7]
  IC50: 21 µM
[8]
  IC50: 60 µM
[9]
  IC50: 60 µM
[10]
  IC50: 45 µM
[11]
  IC50: 37 µM
[12]
  IC50: 18 µM
[13]
  T/C: 201%
[14]
  T/C: 309%
[15]
  T/C: 309%
[16]
  IC50: 10 µM
[17]
  T/C: -66%
[18]
  IC50: 14 µM
[19]
  IC50: 47 µM
[20]
  T/C: -19%
[21]
  IC50: 17 µM
[22]
  T/C: 1%
[23]
  T/C: -76%
[24]
  T/C: 15%
[25]
  IC50: 28 µM
[26]
  IC50: 20 µM
[27]
  IC50: 20 µM
[28]
  T/C: 196%
[29]
  T/C: 297%
[30]
  T/C: 175%
[31]
  IC50: 26 µM
[32]
  IC50: 55 µM
[33]
  IC50: 14 µM
[34]
  IC50: 30 µM
[35]
  IC50: 18 µM
[36]
  IC50: 13 µM
[37]
  T/C: 309%
[38]
  IC50: 26 µM
[39]
  IC50: 13 µM
